Experimental data taken from ChEMBL document CHEMBL3286141 (Bioorg Med Chem, 2014).
Activity calls are given as the source filed them. The calls are words filed in the database; no cut-off is given here.

Legend:
[1] = (§1) Antiproliferative activity against human pancreatic stellate cells at 5 uM after 24 to 48 hrs by AlamarBlue assay; assay type: functional
Outline: (§2)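 Transformed human PSC seeded at 3×10^3 cells/well in sextuplicate. Next day exposed to compound at the stated single concentration in 1% FBS medium for 24–48 h. Viability read by AlamarBlue fluorescence (ex/em 544/590 nm). Values are the mean of at least three independent experiments.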

[2] = (§3) Antiproliferative activity against human pancreatic stellate cells at 20 uM after 24 to 48 hrs by AlamarBlue assay; assay type: functional; outline: as §2
[3] = (§4) Antiproliferative activity against human pancreatic stellate cells at 10 uM after 24 to 48 hrs by AlamarBlue assay; assay type: functional; outline: as §2
Mus musculus [4] = assay: Anti-fibrotic activity in C57BL/6 mouse caerulein-induced chronic pancreatitis model assessed as reduction of tissue edema at 0.5 mg/kg, po administered qd for 6 days per week for 3 weeks using hematoxylin 7211 staining by immunohistochemistry analysis; assay type: functional, organism-based; design: dose 0.5 mg/kg
[5] = Antiproliferative activity against human pancreatic stellate cells after 24 hrs by AlamarBlue assay; assay type: functional
Outline: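 Immortalized human PSC (SV40 large T plus telomerase, DMEM/10% FBS) seeded at 3×10^3 cells/well in sextuplicate. Next day switched to 1% FBS with a range of compound concentrations for 24 h. AlamarBlue fluorescence read at 544/590 nm. IC50 taken by nonlinear regression of fluorescence versus log concentration, as mean ± SEM of at least three independent experiments.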

[6] = Induction of apoptosis in human pancreatic stellate cells after 14 hrs by cell death detection ELISAPLUS assay; assay type: functional
Outline: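 Transformed human PSC (primary cells immortalised with SV40 large T antigen and telomerase; grown in DMEM, 10% FBS, 37 °C) plated at 8×10^3 per well in triplicate; next day switched to 1% FBS with compound at various doses for 14 h. Cytoplasmic nucleosomes detected by sandwich ELISA, absorbance at 405 nm. EC50 by nonlinear regression against log concentration; at least three independent experiments.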

Mus musculus [7] = assay: Anti-fibrotic activity in C57BL/6 mouse caerulein-induced chronic pancreatitis model assessed as reduction of fibrosis at 0.5 mg/kg, po administered qd for 6 days per week for 3 weeks using hematoxylin 7211 staining by image analysis; assay type: functional, organism-based; design: dose 0.5 mg/kg
Outline: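 C57BL/6 mice given cerulein 50 μg/kg i.p. hourly for 5 h, 3 d/week for 4 weeks; PBS controls. From week 2, oral gavage at 0.5 mg/kg/d, 6 d/week for 3 weeks, in 0.5% methylcellulose + 0.025% Tween 20. Formalin-fixed paraffin sections (5 μm) stained by IHC for fibronectin with hematoxylin counterstain; percent area of stain quantified by image analysis. n = 10–11 per group.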

Mus musculus [8] = assay: Anti-fibrotic activity in C57BL/6 mouse caerulein-induced chronic pancreatitis model assessed as reduction of stromal fibrosis at 0.5 mg/kg, po administered qd for 6 days per week for 3 weeks using hematoxylin 7211 staining by immunohistochemistry analysis; assay type: functional, organism-based; design: dose 0.5 mg/kg
Mus musculus [9] = assay: Anti-fibrotic activity in C57BL/6 mouse caerulein-induced chronic pancreatitis model assessed as reduction of acinar cell damage at 0.5 mg/kg, po administered qd for 6 days per week for 3 weeks using hematoxylin 7211 staining by immunohistochemistry analysis; assay type: functional, organism-based; design: dose 0.5 mg/kg
Homo sapiens [10] = species on record: Homo sapiens; assay: as §1; assay type: functional; outline: as §2
Homo sapiens [11] = species on record: Homo sapiens; assay: as §3; assay type: functional; outline: as §2
Homo sapiens [12] = species on record: Homo sapiens; assay: as §4; assay type: functional; outline: as §2

| Structure (SMILES) | inhibition at 5 µM [1] | inhibition at 20 µM [2] | inhibition at 10 µM [3] | other results |
| --- | --- | --- | --- | --- |
| COc1cc(OC)c2c(=O)cc(-c3ccc(OCCN)cc3)oc2c1 | 6% | 70% | 35% |  |
| COc1cc(OC)c2c(=O)cc(-c3ccc(OCCN4CCCC4)cc3)oc2c1 | 48% | 98% | 66% |  |
| COc1cc(OC)c2c(=O)cc(-c3ccc(OCC(O)CN4CCCCC4)cc3)oc2c1 (centres undefined) | 34% | 95% | 65% | Activity (Mus musculus [4]): Active; IC50 [5]: 8 µM; EC50 [6]: 35.2 µM; Activity (Mus musculus [7]): Active; Activity (Mus musculus [8]): Active; Activity (Mus musculus [9]): Active |
| COC(=O)[C@@H]1CCCN1CCOc1ccc(-c2cc(=O)c3c(OC)cc(OC)cc3o2)cc1 | 22% | 67% | 37% |  |
| COc1cc(OC)c2c(=O)cc(-c3ccc(OCCCN)cc3)oc2c1 | 22% |  | 39% |  |
| COc1cc(OC)c2c(=O)cc(-c3ccc(OCCN4CCCC4=O)cc3)oc2c1 | 7% | 33% | 14% |  |
| COc1cc(OC)c2c(=O)cc(-c3ccc(OC4CCN(C)CC4)cc3)oc2c1 | 28% |  | 49% |  |
| COc1cc(O)c2c(=O)cc(-c3ccc(OCCN4CCCC4)cc3)oc2c1 |  | 99% | 39% | inhibition (Homo sapiens [10]): inactive |
| COc1cc(OC)c2c(=O)cc(-c3ccc(OCCCN(C)C)cc3)oc2c1 | 36% | 86% | 59% |  |
| COc1cc(OC)c2c(=O)cc(-c3ccc(NCCN(C)C)cc3)oc2c1 | 30% | 84% | 60% |  |
| COc1cc(OC)c2c(=O)cc(-c3ccc(Br)cc3)oc2c1 | 12% | 22% | 10% |  |
| COc1cc(OC)c2c(=O)cc(-c3ccc(O)cc3)oc2c1 |  |  |  | inhibition (Homo sapiens [10]): inactive; inhibition (Homo sapiens [11]): inactive; inhibition (Homo sapiens [12]): inactive |
| COc1cc(OC)c2c(=O)cc(-c3ccc(OCC(O)CO)cc3)oc2c1 (centres undefined) |  | 16% | 11% | inhibition (Homo sapiens [10]): inactive |
| COc1cc(OC)c2c(=O)cc(-c3ccc(-c4ccc(F)nc4)cc3)oc2c1 |  | 19% | 6% | inhibition (Homo sapiens [10]): inactive |
| COc1cc(OC)c2c(=O)cc(-c3ccc(OCCN4CCCCC4)cc3)oc2c1 | 45% | 97% | 64% |  |
| COc1cc(OC)c2c(=O)cc(-c3ccc(OCCF)cc3)oc2c1 |  | 21% |  | inhibition (Homo sapiens [10]): inactive; inhibition (Homo sapiens [12]): inactive |
| COc1cc(OC)c2c(=O)cc(-c3ccc(OCC4CO4)cc3)oc2c1 (centres undefined) | 69% | 93% | 89% | Activity (Mus musculus [4]): Active; IC50 [5]: 2.5 µM; EC50 [6]: 9.6 µM; Activity (Mus musculus [7]): Active; Activity (Mus musculus [8]): Active; Activity (Mus musculus [9]): Active |
| COc1cc(OC)c2c(=O)cc(-c3ccc(NCCN4CCCC4)cc3)oc2c1 | 21% | 80% | 51% |  |
| COc1cc(OC)c2c(=O)cc(-c3ccc(OC4CCNCC4)cc3)oc2c1 |  |  | 21% | inhibition (Homo sapiens [10]): inactive |
| O=c1cc(-c2ccc(OCCN3CCCC3)cc2)oc2cc(O)cc(O)c12 | 2% | 90% | 71% |  |
| COc1cc(OC)c2c(=O)cc(-c3ccc(OCC(O)CN4CCCC4)cc3)oc2c1 (centres undefined) | 21% | 57% | 37% |  |
| COc1cc(OC)c2c(=O)cc(-c3ccc(OCCN(C)C)cc3)oc2c1 | 19% | 65% | 51% |  |
| COc1cc(OC)c2c(=O)cc(-c3ccc(OCC(O)CN(C)C)cc3)oc2c1 (centres undefined) | 42% | 71% | 60% |  |
| COc1cc(OC)c2c(=O)cc(-c3ccc(OCCBr)cc3)oc2c1 |  | 20% |  | inhibition (Homo sapiens [10]): inactive; inhibition (Homo sapiens [12]): inactive |
| COc1cc(OC)c2c(=O)cc(-c3ccc(OCCN4CCOCC4)cc3)oc2c1 |  |  |  | inhibition (Homo sapiens [10]): inactive; inhibition (Homo sapiens [11]): inactive; inhibition (Homo sapiens [12]): inactive |
| CCN(CC)CCOc1ccc(-c2cc(=O)c3c(OC)cc(OC)cc3o2)cc1 | 33% | 72% | 60% |  |
| O=c1cc(-c2ccc(O)cc2)oc2cc(O)cc(O)c12 [APIGENIN] | 11% | 64% | 34% | Activity (Mus musculus [4]): Active; IC50 [5]: 18.6 µM; EC50 [6]: 24.5 µM; Activity (Mus musculus [7]): Active; Activity (Mus musculus [8]): Active; Activity (Mus musculus [9]): Active |
| COc1cc(OC)c2c(=O)cc(-c3ccc(OCCN4CCN(C)CC4)cc3)oc2c1 | 22% | 67% | 42% |  |
